Four molecules from ChEMBL document CHEMBL1155380, “Synthesis and characterization of a novel iNOS/Akt inhibitor Se,Se'-1,4-phenylenebis(1,2-ethanediyl)bisisoselenourea (PBISe)--against colon cancer” (Bioorg Med Chem Lett, 2010) can be followed below.

What is called IC50 is the point on the concentration scale where inhibition reaches its midpoint. A low value points to greater potency in that assay. Broadly, the inhibition is the percentage by which the read-out fell short of the control.

In series [1] the test system is Caco-2. Put plainly: Selectivity ratio of IC50 for human Caco-2 cells to IC50 for human FF2441 cells. The procedure, abridged:
(§1)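 Colon adenocarcinoma lines (Caco-2, HT-29, HCT-116, SW-480) were grown in Advanced DMEM with 10% heat-treated FBS and L-glutamine, or in RPMI-1640 with 10% FBS. They were exposed to PBS vehicle or graded compound (10–100 μM, or 1.6–50 μM) for 72 h, and viability was read by MTS. FF2441 normal fibroblasts were tested by a similar MTS procedure. IC50 was fitted from dose-response curves.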

Series [2] deals with SW480. As to the kind of experiment: Antitumor activity against human SW480 cells after 72 hrs by MTS assay. In kind it is functional, cell-based. Particulars: SW480, 72 h. The procedure, abridged:
(§2)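 Colon adenocarcinoma cells (Advanced DMEM with 2 mM L-glutamine and 10% heat-treated FBS, or RPMI-1640 with 10% FBS) exposed to increasing concentrations (10–100 μM, or 1.6–50 μM) for 72 h. Viable cells quantified by MTS. IC50 from dose-response curves, at least three independent experiments.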
(Tetrazolium assays rely on reduction of a dye to a coloured formazan, in cell work by metabolically active cells.)

The subject of series [3] is Caco-2. Put plainly: Antitumor activity against human Caco-2 cells after 72 hrs by MTS assay. In kind it is functional, cell-based. Particulars: Caco-2, 72 h. The procedure, abridged: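 Cells plated at 5×10^3 per well for 24 h, then exposed to PBS vehicle or increasing compound concentrations for 72 h. Viable cells were quantified by MTS and expressed as a percentage of the PBS-treated control. IC50 was fitted from dose-response curves, from at least three independent experiments, and reported with standard error.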

Series [4] has as its system HT-29. Put plainly: Selectivity ratio of IC50 for human HT-29 cells to IC50 for human FF2441 cells. Put shortly: as §1
Another series deals with HCT-116. As to the kind of experiment: Antitumor activity against human HCT116 cells after 72 hrs by MTS assay. Particulars: HCT-116, 72 h. In kind it is functional, cell-based. Put shortly: as §2
The subject of series [5] is SW480. Put plainly: Ratio of IC50 for human SW480 cells to IC50 for human FF2441 cells. Put shortly: as §1
Series [6] in a line: Selectivity ratio of IC50 for human HCT116 cells to IC50 for human FF2441 cells. In kind it is ADME, cell-based, HCT-116. Particulars: HCT116 cells and FF2441 cells. Put shortly:
as §1

The subject of series [7] is Cancer cell lines. Put plainly: Inhibition of MAPK in human colon cancer cells assessed as decrease in pAKT level at 2 to 6 uM by Western blot analysis. It counts as cell-based. Put shortly: (§3)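 They were cleared at ≥10,000×g for 10 min at 4°C and assayed by BCA; 30 μg per lane went on NuPAGE gels, then PVDF. Probes: phospho-Akt (Ser473), phospho-PRAS40, cleaved PARP and p27, with HRP secondaries and ECL detection.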

For a further series, the system named is PC-3. As to the kind of experiment: Antitumor activity against human PC3 cells after 24 hrs by MTS assay. It counts as functional, cell-based. The conditions noted are these: PC-3, 24 h. Put shortly:
(§4)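 Cells plated at 5×10^3 per well for 24 h, then treated with PBS vehicle or increasing concentrations (10–100 μM or 1–40 μM). Viable cells measured by MTS as percent of PBS control. IC50 from dose-response curves. Normal FF2441 fibroblasts run alongside. Lines grown in DMEM/10% FBS, except WM115 in Tu2% medium without calcium chloride, with 2% heat-treated FBS.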

Series [8] relates to Cancer cell lines. As to the kind of experiment: Inhibition of MAPK in human colon cancer cells assessed as increase in cleaved PARP level at 2 to 6 uM by Western blot analysis. It counts as cell-based. Put shortly: as §3
In general terms: Immunoblotting shows a protein as a band on a membrane.

Series [9] deals with Cancer cell lines. As to the kind of experiment: Inhibition of MAPK in human colon cancer cells assessed as increase in p27 level at 2 to 6 uM by Western blot analysis. It counts as cell-based. Put shortly: as §3
The subject of another series is WM-115. Put plainly: Antitumor activity against human WM115 cells after 24 hrs by MTS assay. Particulars: WM-115, 24 h. In kind it is functional, cell-based. The procedure, abridged: as §4
The test system of series [10] is Cancer cell lines. As to the kind of experiment: Inhibition of MAPK in human colon cancer cells assessed as decrease in AKT2 level at 2 to 6 uM by Western blot analysis. It counts as cell-based.
The next series concerns OVCAR-3. Put plainly: Antitumor activity against human OVCAR-3 cells after 24 hrs by MTS assay. In kind it is functional, cell-based. The conditions noted are these: OVCAR-3, 24 h. The procedure, abridged:
as §4

The next series concerns A549. As to the kind of experiment: Antitumor activity against human A549 cells after 24 hrs by MTS assay. In kind it is functional, cell-based. The conditions noted are these: A549, 24 h. The procedure, abridged:
as §4

Series [11] concerns Cancer cell lines. As to the kind of experiment: Inhibition of MAPK in human colon cancer cells assessed as decrease in pPRAS40 level at 2 to 6 uM by Western blot analysis. It counts as cell-based. Put shortly:
as §3

A further series concerns HT-1080. Put plainly: Antitumor activity against human HT1080 cells after 24 hrs by MTS assay. It counts as functional, cell-based. Particulars: HT-1080, 24 h. The procedure, abridged: as §4
The next series relates to MDA-MB-231. Put plainly: Antitumor activity against human MDA-MB-231 cells after 24 hrs by MTS assay. In kind it is functional, cell-based. Particulars: MDA-MB-231, 24 h. The procedure, abridged: as §4
Series [12] has as its system Cancer cell lines. Put plainly: Inhibition of PI3K in human colon cancer cells assessed as increase in p27 level at 2 to 6 uM by Western blot analysis. In kind it is cell-based. Put shortly:
(§5)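 Lysates in HEPES pH 7.5/NaCl/EDTA/Triton X-100 buffer with phosphatase and protease inhibitors, cleared at ≥10,000×g for 10 min at 4°C. BCA-quantified, 30 μg per lane. SDS gel, PVDF transfer, probed for PRAS40, phospho-PRAS40, Akt3, phospho-Akt Ser473, p27, cleaved PARP, cyclin D1 and Erk. HRP secondaries, ECL detection.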

The subject of series [13] is Cancer cell lines. Put plainly: Inhibition of PI3K in human colon cancer cells assessed as decrease in pAKT level at 2 to 6 uM by Western blot analysis. It counts as cell-based. The procedure, abridged:
as §5

For series [14], the system named is Cancer cell lines. As to the kind of experiment: Inhibition of PI3K in human colon cancer cells assessed as decrease in AKT2 level at 2 to 6 uM by Western blot analysis. In kind it is cell-based.
Series [15] deals with Nitric oxide synthase, inducible (Homo sapiens) (UniProt P35228). As to the kind of experiment: Inhibition of iNOS in human Caco-2 cells assessed as reduction of total nitrite production at 2 uM after 72 hrs by colorimetric assay relative to control. In kind it is cell-based. Put shortly: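 Caco-2 cells (1×10^6) in Advanced DMEM/10% heat-treated FBS for 12 h, then conditioned in phenol-red-free DMEM/0.5% FBS. Treated 72 h in the same medium, PBS control. Supernatant cleared at 500×g, incubated 2 h with nitrate reductase and cofactors, then Griess reagents I and II. A540 read against a nitrate standard curve (5–35 μM). One-way ANOVA.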

In series [16] the test system is HT-29. As to the kind of experiment: Antitumor activity against human HT-29 cells after 72 hrs by MTS assay. The conditions noted are these: HT-29, 72 h. In kind it is functional, cell-based. Put shortly:
as §2

The subject of series [17] is Cancer cell lines. Put plainly: Inhibition of PI3K in human colon cancer cells assessed as increase in cleaved PARP level at 2 to 6 uM by Western blot analysis. In kind it is cell-based. Put shortly: as §5
Series [18] concerns Cancer cell lines. As to the kind of experiment: Inhibition of PI3K in human colon cancer cells assessed as decrease in pPRAS40 level at 2 to 6 uM by Western blot analysis. In kind it is cell-based. Put shortly: as §5

Active and inactive are the calls of the source. The rule behind the calls is not given here.

Chain of Nitric oxide synthase, inducible (Homo sapiens) (P35228 whole entry): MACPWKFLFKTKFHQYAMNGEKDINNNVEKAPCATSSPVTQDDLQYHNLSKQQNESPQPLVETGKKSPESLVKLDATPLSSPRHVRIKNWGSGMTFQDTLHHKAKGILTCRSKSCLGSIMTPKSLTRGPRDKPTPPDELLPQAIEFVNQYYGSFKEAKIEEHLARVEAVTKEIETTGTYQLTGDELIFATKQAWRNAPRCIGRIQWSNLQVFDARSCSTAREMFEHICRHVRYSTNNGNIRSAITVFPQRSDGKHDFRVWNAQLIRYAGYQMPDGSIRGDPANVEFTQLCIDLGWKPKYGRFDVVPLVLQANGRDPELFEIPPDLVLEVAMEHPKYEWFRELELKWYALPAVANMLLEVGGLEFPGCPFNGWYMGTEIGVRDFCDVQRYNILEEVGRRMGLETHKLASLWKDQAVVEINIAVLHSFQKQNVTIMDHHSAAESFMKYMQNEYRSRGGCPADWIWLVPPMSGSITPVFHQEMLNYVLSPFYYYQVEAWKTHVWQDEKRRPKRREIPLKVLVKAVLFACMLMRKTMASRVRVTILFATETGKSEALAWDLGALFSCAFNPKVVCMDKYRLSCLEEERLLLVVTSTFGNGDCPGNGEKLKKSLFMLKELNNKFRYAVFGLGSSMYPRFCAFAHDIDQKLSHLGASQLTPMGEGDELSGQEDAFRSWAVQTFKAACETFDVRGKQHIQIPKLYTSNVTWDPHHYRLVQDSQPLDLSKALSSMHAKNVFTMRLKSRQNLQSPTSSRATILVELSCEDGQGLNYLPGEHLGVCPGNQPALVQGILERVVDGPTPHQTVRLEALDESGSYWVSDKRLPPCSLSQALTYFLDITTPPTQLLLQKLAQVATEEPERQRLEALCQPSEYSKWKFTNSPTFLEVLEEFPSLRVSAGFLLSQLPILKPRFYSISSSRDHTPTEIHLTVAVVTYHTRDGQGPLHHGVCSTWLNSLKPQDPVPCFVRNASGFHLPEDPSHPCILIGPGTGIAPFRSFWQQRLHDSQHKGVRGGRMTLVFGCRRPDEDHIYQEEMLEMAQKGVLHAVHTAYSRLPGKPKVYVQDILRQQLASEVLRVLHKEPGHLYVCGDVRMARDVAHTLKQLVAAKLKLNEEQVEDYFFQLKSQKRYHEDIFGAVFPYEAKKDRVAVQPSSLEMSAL

Consider `Br.N=C(N)SCCc1ccccc1` [PHENYLETHYLISOTHIOUREAHYDROBROMIDE], for which the Ratio in the series with Caco-2 [1], in the series with HT-29 [4] and with SW480 [5] was 2 throughout. In addition, the IC50 with SW480 [2], with Caco-2 [3] and in the series with HCT-116 was > 100 µM each time. Further, the selectivity ratio in [6] was determined as 2.

In the case of `Br.Br.N=C(N)SCCc1ccc(CCSC(=N)N)cc1`, the Ratio in the series with Caco-2 [1] and with SW480 [5] was 2 each time. Also, the inhibition entry with Cancer cell lines [7], in the series on Cancer cell lines [8], in the series with Cancer cell lines [9], in the series with Cancer cell lines [10] and with Cancer cell lines [11] was “inactive” throughout. The IC50 was > 100 µM in the series on PC-3; > 100 µM in the series on WM-115; 59.4 µM in the series with Caco-2 [3]; > 100 µM in the series with HCT-116; > 100 µM in the series with OVCAR-3; > 100 µM in the series on A549. Also, the IC50 with HT-1080 and in the series on MDA-MB-231 was > 100 µM throughout. For the same molecule, in series [6], the selectivity ratio worked out at 2.

Turning to `Br.N=C(N)[Se]CCc1ccc(CC[Se]C(=N)N)cc1`, the inhibition entry in the series with Cancer cell lines [12], in the series with Cancer cell lines [13], in the series with Cancer cell lines [14], in the series on Cancer cell lines [17] and in the series with Cancer cell lines [18] was “Active” each time. Besides, the Ratio with Caco-2 [1], in the series with HT-29 [4] and in the series with SW480 [5] was 2 throughout. In addition, the IC50 with PC-3 amounted to 6.64 µM; in the series on WM-115 it was 9.7 µM; in the series on OVCAR-3, 5.33 µM; in the series with A549, 4.17 µM; in the series with HT-1080, 3.22 µM; with HT-29 [16] it was 3.84 µM. This molecule had an IC50 in the series on MDA-MB-231 of 6.03 µM. Besides, the inhibition in series [15] turned out to be 25%. Further, in [6], the selectivity ratio is 2.

Regarding `Br.N=C(N)[Se]CCc1ccccc1`, the Ratio in the series on Caco-2 [1], in the series on HT-29 [4] and in the series on SW480 [5] was 2 in each case. The IC50 with SW480 [2] and in the series on HCT-116 was > 100 µM each time. Also, the selectivity ratio in series [6] came out at 2.
